# Screening results: PubChem BioAssay, several laboratories
# The list is not random: actives were taken first. Their share in the collection is about 2.9%.
# ATG4B inh: blocks human ATG4B protease cleavage of LC3 substrate; Q9Y4P1; ATG4B cleavage of LC3-PLA2, NBD-HPC fluorescence, 1 h; inhibition, % at 8.33 µM; 340,000 compounds, 0.51% hits; in the data active = inhibition above about 40%
# TCR CD3 inh: inhibitors of human TCR-CD3 interaction; TAMRA-labeled TCR probe fluorescence, biochemical; inhibition, % at 9.4 µM; 360,000 compounds, 0.37% hits; AID 651800; in the data active = inhibition above about 19%;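 note: recombinant mutant TCR 2C K166C tagged with TAMRA read by polarization; 0% = receptor in buffer alone and 100% = receptor with positive control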
# HTRA1 inh: HTRA1 (human) protease inhibition; Q92743; 340,000 compounds, 0.5% hits; recombinant HTRA1, FP-rhodamine activity-based probe, fluorescence polarization; inhibition, % at 5.96 µM; in the data active = inhibition above about 36%;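 note: 0% = enzyme with DMSO and 100% = wells lacking enzyme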
# SIAE primary: human SIAE inhibition, primary screen; SIAE FP-Rh probe binding, fluorescence polarization; inhibition, % at 9.66 µM; 370,000 compounds, 0.69% hits;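 active = inhibition above a cutoff: mean of compounds within the control limits plus 3 SD of those, cut at about 17% in these data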;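 note: 0% = plate median of compound wells and 100% = probe without SIAE protein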
# PRMT1 inh: PRMT1 (human) inhibition, primary screen; inhibition, % at 2.79 µM; 370,000 compounds, 1.3% hits; recombinant PRMT1, activity-based probe fluorescence polarization; AID 652257; Q99873;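 active = inhibition above about 21% made by adding two undisclosed values, limit read from the data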
# mABHD4 FP: ABHD4 (mouse) inhibition, primary FP screen. inhibition, % at 8.92 µM. 370,000 compounds, 0.54% hits. purified mABHD4, FP-Rh probe fluorescence polarization. AID 720543. Q8VD66;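 active = inhibition exceeding the mean over every tested compound plus 3 SD, cut at about 30% in these data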;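 note: 0% = plate median of compound wells and 100% = S159A mutant with DMSO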
# Target sequence (Q8VD66 whole entry, looked up): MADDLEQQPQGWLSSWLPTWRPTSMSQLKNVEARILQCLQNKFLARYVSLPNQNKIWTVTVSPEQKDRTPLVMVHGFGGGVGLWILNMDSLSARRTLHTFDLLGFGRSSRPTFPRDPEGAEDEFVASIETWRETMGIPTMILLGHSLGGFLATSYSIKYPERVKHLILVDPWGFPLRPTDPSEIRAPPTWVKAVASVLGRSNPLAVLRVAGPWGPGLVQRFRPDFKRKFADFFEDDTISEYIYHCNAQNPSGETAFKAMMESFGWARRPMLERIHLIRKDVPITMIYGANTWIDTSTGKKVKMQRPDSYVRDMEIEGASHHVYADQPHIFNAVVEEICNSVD
#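 Assay system: Wild-type mouse ABHD4 protein | Medium: HEPES pH 7.0 buffer, 150 mM NaCl, 0.01% Pluronic F-127 | Incubation: Enzyme–compound pre-incubation 45 min, then probe 60 min, both 25 °C | Technique: Fluorescence polarization with parallel and perpendicular emission, 525/598 nm | Evaluation: % inhibition of FP-Rh probe binding versus controls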
# Numbers without * were called inactive; · = no result given.
SMILES,ATG4B inh,TCR CD3 inh,HTRA1 inh,SIAE primary,PRMT1 inh,mABHD4 FP
COc1ccc([N+](=O)[O-])c(S(=O)(=O)c2ccccc2)n1,-1.7,-6.2,·,3.7,24.7*,1.8
Cc1ccc(C(=O)NC(=S)NNS(=O)(=O)c2ccc(C)cc2)cc1,1.7,4.8,0.3,1.0,22.6*,22.4
C=CCN1[C@@H](C)COc2cc(N3CCSCC3)ccc2S1(=O)=O,·,·,·,-5.5,3.1,-5.5
c1ccc(CCn2nnnc2CN2CCCc3ccccc32)cc1,-12.3,-5.5,-3.6,1.0,24.8*,-11.8
O=c1oc2ccc(NS(=O)(=O)c3cccc4cccnc34)cc2s1,-6.5,-6.0,21.5,13.6,77.1*,-38.6
CCn1c(=O)[nH]n(C/C(C)=C\c2c[n+](Cc3ccc4c(c3)OCO4)c(N)[nH]2)c1=O,·,·,·,-1.0,-0.1,-2.9
CCCCCC[C@H](CN(CCCC)S(C)(=O)=O)c1ccccc1,·,·,·,5.8,-1.4,-1.4
CCOc1ccc(CCNC(=O)C2CCCCC2)cc1OCC,·,·,·,3.0,-1.0,-4.4
COCCNC(=O)c1ccc(N2CC3CC(C2)c2cccc(=O)n2C3)c(NC(=O)c2cc(OC)cc(OC)c2)c1 (centres undefined),0.8,-3.7,2.0,-1.1,1.8,7.0
Cc1nc2ccccc2c(=O)n1Cc1ccco1,-7.8,-8.1,·,-2.0,4.8,-6.1
CSc1nnc2c(n1)C[C@H](c1ccccc1)[C@@H](C)[C@@H](C(=O)N1CCCC1)C2,·,·,·,5.2,-3.3,2.1
COc1ccc(Nc2nc(-c3ccccc3)nc3ccccc23)cc1,-1.5,-4.9,-28.8,1.2,-3.0,-6.8
COc1ccccc1-c1cc(NC=O)c2ncc(-c3cccc(C(F)(F)F)c3)n2c1,·,-3.1,·,-4.8,2.6,1.2
CCCC/C=C1/[C@@H](C(C)C)N(Cc2ccc3c(c2)OCO3)C2=N[C@H](c3ccccc3)CC(=O)N21,·,·,·,-2.5,-3.8,-6.7
Cc1nc(NC(=O)c2ccccc2)sc1-c1csc(NCCc2ccccc2)n1,27.7,-0.6,-51.3,-1.3,-1.9,17.6
Fc1ccc(C[n+]2csc3ccccc32)cc1,2.4,-0.3,5.5,2.6,73.9*,-9.3
COc1cc(C(=O)N/N=C/c2cn(Cc3cccc(F)c3)c3ccccc23)ccc1O,16.1,-6.3,2.9,29.5*,7.4,5.3
O=C1C(=O)c2cccnc2-c2ncccc21,·,4.5,·,-4.2,21.6*,1.5
O=C1CC(NCc2ccc(F)cc2)C(=O)N1c1ccccc1 (centres undefined),-27.5,-1.1,0.9,-6.1,21.7*,1.5
COc1ccc(Cn2c(C)nc3c(c2=O)c2nc4ccccc4nc2n3Cc2ccco2)cc1,9.8,-1.9,-35.0,-31.0,39.6*,-5.7
CCC(COC)Oc1cc(NCc2ccccc2)c2ncn(C(C)C)c2c1 (centres undefined),11.7,5.2,30.2,5.2,1.8,23.8
CN(CCOC(=O)c1occ2ccccc12)C1CN(Cc2cn(Cc3ccccc3Cl)nn2)S(=O)(=O)C1 (centres undefined),·,·,·,-2.2,1.6,-5.1
C[C@H]1CCC/C=C/[C@@H]2C[C@H](O)C[C@H]2[C@H](O)[C@H](S(=O)c2ccc(O)cc2)CC(=O)O1 (some centres undefined),-7.9,-7.8,-1.4,6.7,73.0*,-13.7
Nc1nc(SCc2ccccc2)ns1,-11.4,5.6,-2.1,6.9,23.0*,-1.3
CCOC(=O)c1cc2n(c1/N=C/N(C)C)-c1ccccc1C2=O,-23.0,-7.1,4.5,0.5,23.1*,4.4
SMILES,ATG4B inh,TCR CD3 inh,HTRA1 inh,SIAE primary,PRMT1 inh,mABHD4 FP
CC(C)c1ccccc1NC(=O)[C@@H]1CCCN1S(=O)(=O)c1cccc2cccnc12,·,·,·,-5.8,1.2,-4.5
N#CCCCN1C(=O)C(=C(C#N)C#N)c2ccccc21,-1.5,6.1,10.1,5.0,23.6*,3.3
O=C1C(Cl)=C(N2CCOCC2)C(=O)N1c1ccc(Br)cc1,4.5,2.0,2.1,3.3,25.3*,7.5
CCOc1cc(C2NC(=S)NC(C)=C2C(=O)Nc2ccccc2)ccc1O (centres undefined),-2.9,-4.6,3.6,-0.2,22.4*,-7.6
O=[N+]([O-])c1ccc2c(c1)-c1ccccc1C2O (centres undefined),·,0.7,0.5,5.7,36.3*,4.7
C[C@@H]1CC[C@@]23COC(=O)C2=CCC[C@@H]3[C@@]1(C)CC/C(=C/CO)CO,-14.2,-9.0,0.3,3.8,5.1,-1.1
CCC(C)(C)n1nnnc1CN(Cc1ccco1)Cc1cc2cc3c(cc2[nH]c1=O)OCO3,-10.6,·,-0.6,·,·,·
